What is called solubility is how much of the substance goes into solution per volume.

Values after ≈ are worked out from the molar mass of the structure shown.

Experimental findings from ChEMBL document CHEMBL1138220, “Synthesis and characterization of a novel liver-targeted prodrug of cytosine-1-beta-D-arabinofuranoside monophosphate for the treatment of hepatocellular carcinoma” (J Med Chem, 2006) are described below.

Data set [1] in a line: Stability in phosphate buffer at pH 7.4 at 37 degC at 100 uM after 24 hrs. The data set is classed as physicochemical. Particulars: for remaining at 24 h, 100 µM: phosphate buffer, pH 7.4, read-out: Stability. The method in brief: (§1)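 Prodrug at 100 µM in 10 mM phosphate buffer pH 7.4, held at 37 °C. Intact prodrug was quantified by C18 HPLC at 270 nm and expressed as % remaining at 24 h or 72 h.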

Data set [2] in a line: Stability in phosphate buffer at pH 7.4 at 37 degC at 100 uM after 72 hrs. The data set is classed as physicochemical. Particulars: for remaining at 72 h, 100 µM: phosphate buffer, pH 7.4, read-out: Stability. The method in brief:
as §1

Data set [3] is described as follows: Aqueous solubility in citrate buffer at pH 4. The data set is classed as physicochemical. The method, boiled down: (§2)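 Each prodrug was dissolved at 10 mg/mL (pyridyl prodrugs at 200 mg/mL) in 100 mM citrate buffer pH 4.0 or 100 mM phosphate pH 7.4. Samples were sonicated 20 min, held ~10 min at room temperature, filtered through 0.45 µm, diluted 1:100 or 1:10000 in DMSO, then quantified by C18 HPLC (acetonitrile gradient, 40 °C, 270 nm).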

Data set [4] can be described thus: Aqueous solubility in phosphate buffer at pH 7.4. The data set is classed as physicochemical. The method, boiled down:
as §2

The subject of data set [5] is Liver. As to the kind of experiment: Distribution of araCTP in Swiss Webster mouse liver at 100 mg/kg, ip measured as AUC (0-4h). Details: time < 5 hr, dose 100 mg/kg, route intraperitoneal. The data set is classed as ADME, organism-based. The settings on record: in vivo, 5 h. The method, boiled down:
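Nonfasted male Swiss Webster mice were dosed i.p. at a molar equivalent of 100 mg/kg araC. Livers were taken at set times up to 4 h, snap-frozen, homogenized in 3 volumes of 10% PCA, centrifuged and neutralized with KOH/KHCO₃. AraCTP was measured and reported as AUC 0-4 h (nmol·h/g).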

In a further data set the test system is Bone marrow. The data set can be described thus: Distribution of araCTP in Swiss Webster mouse bone marrow at 100 mg/kg, ip measured as AUC (0-4h). The format is ADME, organism-based. Set-up: time < 5 hr, dose 100 mg/kg, route intraperitoneal. Particulars: in vivo, 5 h. The method, boiled down:
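Male Swiss Webster mice were given i.p. prodrug at a molar equivalent of 100 mg/kg araC. Bone marrow cell pellets collected up to 4 h were extracted with 12 volumes of 3% PCA, centrifuged 10 min and neutralized to pH 7-8 with KOH/KHCO₃. AraCTP was expressed as AUC 0-4 h; the lower limit of quantitation was 3 nmol·h/g.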

The subject of data set [6] is Liver. As to the kind of experiment: Ratio of AUC for araCTP level in liver to plasma of Swiss Webster mouse. The data set is classed as functional.
Data set [7] deals with Liver. As to the kind of experiment: Ratio of AUC for araCTP level in liver to bone marrow of Swiss Webster mouse. The data set is classed as functional.
The mark [8] stands for this setting: citrate buffer, read-out: Solubility.
Setting [9] is: phosphate buffer, read-out: Solubility.

On to `Nc1ccn([C@@H]2O[C@H](COP3(=O)OCC[C@H](c4ccc(Cl)cc4)O3)[C@@H](O)[C@@H]2O)c(=O)n1` (some centres not stated), for which, in data set [1], the remaining at 24 h, 100 µM turned out to be 5%. The remaining at 72 h, 100 µM in data set [2] stood at 4%.

As to `Nc1ccn([C@@H]2O[C@H](COP3(=O)OCC[C@H](c4ccncc4)O3)[C@@H](O)[C@@H]2O)c(=O)n1` (stereo in doubt; 10i), the Stability is 92% in data set [1] (buffer, pH 7.4, 24 h, 100 µM, 24 h) and 90% in data set [2] (buffer, pH 7.4, 72 h, 100 µM, 72 h). Besides, the solubility in data set [3] (buffer) and in data set [4] (buffer) was above 200000 µg/mL in each case.

For `Nc1ccn([C@@H]2O[C@H](COP3(=O)OCC[C@H](c4cc(Cl)cc(Cl)c4)O3)[C@@H](O)[C@@H]2O)c(=O)n1` (some centres not stated), in data set [1], the remaining at 24 h, 100 µM is 82%. In addition, the remaining at 72 h, 100 µM in data set [2] stood at 76%. For the same compound, the solubility came out at 1100 µg/mL (≈ 2.16 mM) in data set [3] (setting [8]) and 500 µg/mL (≈ 0.984 mM) in data set [4] (setting [9]).

Take `Nc1ccn([C@@H]2O[C@H](COP3(=O)OCC[C@H](c4ccc(F)c(Cl)c4)O3)[C@@H](O)[C@@H]2O)c(=O)n1` (some centres not stated): in data set [1], the remaining at 24 h, 100 µM stood at 74%. Also, in data set [2], the remaining at 72 h, 100 µM came out at 52%. For the same compound, the solubility in data set [3] (setting [8]) amounted to 6700 µg/mL (≈ 13.6 mM); in data set [4] (setting [9]), 3200 µg/mL (≈ 6.51 mM).

Take `Nc1ccn([C@@H]2O[C@H](COP3(=O)OCC[C@H](c4cccnc4)O3)[C@@H](O)[C@@H]2O)c(=O)n1` (some centres not stated): the remaining at 24 h, 100 µM in data set [1] worked out at 99%. Further, the remaining at 72 h, 100 µM in data set [2] is 83%. Also, the solubility in data set [3] (setting [8]) is 172000 µg/mL (≈ 391 mM); in data set [4] (setting [9]), 176000 µg/mL (≈ 400 mM).

Take `Nc1ccn([C@@H]2O[C@H](COP3(=O)OCC[C@@H](c4ccncc4)O3)[C@@H](O)[C@@H]2O)c(=O)n1` (some centres not stated): in data set [1], the remaining at 24 h, 100 µM is above 99%. The remaining at 72 h, 100 µM in data set [2] is above 95%. In addition, the solubility worked out at 23900 µg/mL (≈ 54.3 mM) in data set [3] (setting [8]) and 7100 µg/mL (≈ 16.1 mM) in data set [4] (setting [9]). For the same compound, the AUC in the data set on Liver [5] was 148.8 nmol·h/g; in the data set on Bone marrow, below 12 nmol/g. Besides, the “Ratio AUC” value in the data set on Liver [6] was 19.6; with Liver [7], above 12.

`Nc1ccn([C@@H]2O[C@H](COP3(=O)OCC[C@H](c4ccc(Br)cc4)O3)[C@@H](O)[C@@H]2O)c(=O)n1` (some centres not stated): the remaining at 24 h, 100 µM in data set [1] came to 9%. The remaining at 72 h, 100 µM in data set [2] was 4%.

For `COC(=O)c1ccc([C@H]2CCOP(=O)(OC[C@H]3O[C@@H](n4ccc(N)nc4=O)[C@@H](O)[C@@H]3O)O2)cc1` (some centres not stated), the remaining at 24 h, 100 µM in data set [1] stood at 84%. Further, the remaining at 72 h, 100 µM in data set [2] stood at 61%. Also, the solubility in data set [3] (setting [8]) was 7400 µg/mL (≈ 14.9 mM); in data set [4] (setting [9]) it was 5700 µg/mL (≈ 11.5 mM).

For `Nc1ccn([C@@H]2O[C@H](COP3(=O)OCC[C@H](c4ccncc4)O3)[C@@H](O)[C@@H]2O)c(=O)n1` (stereo in doubt; 19R), the remaining at 24 h, 100 µM in data set [1] was above 99%. Also, the remaining at 72 h, 100 µM in data set [2] is above 97%. Also, the solubility in data set [3] (buffer) came out at 37900 µg/mL (≈ 86.1 mM); in data set [4] (buffer), 16700 µg/mL (≈ 37.9 mM). The results for the AUC with Liver [5] and in the data set with Bone marrow were 68 nmol·h/g and below 12 nmol/g, respectively. Further, the “Ratio AUC” value is 19.4 with Liver [6] and above 7 in the data set with Liver [7].

For the compound `Nc1ccn([C@@H]2O[C@H](CO)[C@@H](O)[C@@H]2O)c(=O)n1` [CYTARABINE], the results for the AUC in the data set on Liver [5] and with Bone marrow were below 19.2 nmol·h/g and 46 nmol/g, respectively. For the same compound, the “Ratio AUC” value with Liver [6] was below 0.16; with Liver [7] it was below 0.42.

Regarding `Nc1ccn([C@@H]2O[C@H](COP3(=O)OCC[C@H](c4cccc(Cl)c4)O3)[C@@H](O)[C@@H]2O)c(=O)n1` (some centres not stated), the remaining at 24 h, 100 µM in data set [1] was found to be 63%. For the same compound, the remaining at 72 h, 100 µM in data set [2] was 21%. For the same compound, the values for the solubility in data set [3] (setting [8]) and in data set [4] (setting [9]) were 3700 µg/mL (≈ 7.81 mM) and 1700 µg/mL (≈ 3.59 mM), respectively.

With `COC(=O)c1cccc([C@H]2CCOP(=O)(OC[C@H]3O[C@@H](n4ccc(N)nc4=O)[C@@H](O)[C@@H]3O)O2)c1` (some centres not stated), in data set [1], the remaining at 24 h, 100 µM came to 60%. For the same compound, the remaining at 72 h, 100 µM in data set [2] turned out to be 23%. Moreover, the values for the solubility in data set [3] (setting [8]) and in data set [4] (setting [9]) were 10300 µg/mL (≈ 20.7 mM) and 7200 µg/mL (≈ 14.5 mM), respectively.
